Results: PubChem BioAssay
Unmarked numbers belong to inactive results. Inconclusive results are not listed. Active and inactive are the calls of the source.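 How the source made its calls, unless noted: active means growth inhibition above 25% in both replicates, a cutoff set 3 SD above the mean; inconclusive means above 25% in only one replicate; inactive means the rest.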

How the values were obtained:
[1] = S. cerevisiae growth inhibition in permissive medium (OD615), pilot counter-assay for S. cerevisiae lifespan shortening project, permissive growth control (AID 705); conditions: OD615, 24 h, at 10 µM, hits give high values
Outline: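 Material: engineered DeaD yeast; Compound: one dose 10 µM, DMSO 0.25% final; Detection: absorbance (optical density) at 615 nm; Buffer or medium: permissive raffinose/galactose medium; Timing: 24 h exposure, 30 °C.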

[2] = S. cerevisiae growth inhibition in restrictive medium, OD615, pilot screen, restrictive growth control, yeast lifespan reduction project (AID 706;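 active means growth inhibition above a set limit, 3 SD over mean compound inhibition, in both replicates, cut at about 43% in these data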;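 further: modified DeaD lifespan yeast strain shifted to restrictive glucose medium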); conditions: OD615, 48 h, at 10 µM, hits give high values
Outline: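 Buffer or medium: restrictive glucose medium (CSMM-D); test system: modified S. cerevisiae; doses: single dose of 10 µM compound final, 0.25% DMSO; schedule: 48 h compound exposure at 30 °C; detection: absorbance (optical density) measured at 615 nm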

[3] = doxorubicin toxicity protection in MRP-1 cells – H69AR cells, CellTiter-Glo, duplicate, MRP-1 activator project, pilot screen (AID 807;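 active means viability increase at or above a cutoff of the median across tested compounds plus 3 SD, cut at about 8.5% in these data, passing the limit was not always enough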;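 further: compound pretreatment 18-22 h then 72 h combined with doxorubicin; 0% = doxorubicin alone and 100% = vehicle without doxorubicin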); conditions: H69AR viability with doxorubicin, CellTiter-Glo luminescence; at 10 µM; hits give high values
[4] = viability of HCT116 without oncogenic beta-catenin – human colon tumor cells, pilot screen (AID 823;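 active means cell viability at or below a set limit in both duplicate runs, the limit being the all-compound median minus 4 SD, cut at about 23% in these data, passing the limit was not always enough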;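 further: 0% = wells killed by 20 µM Hyamine and 100% = untreated DMSO cell wells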); conditions: HCT116 beta-catenin knockout viability, CellTiter-Glo, 60 h; at 10 µM; hits give low values
[5] = RAM pathway blockade in budding yeast – dse1pr::URA3 reporter, 5-FOA selection, pilot screen (AID 869;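 active means inhibition over a set limit, the all-compound mean plus 3 SD, in both replicate runs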;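 further: 0% = DMSO wells with no growth and 100% = 10 µM 1-NA-PP1 with full growth; RAM network block rescues cells from 5-FOA so hits raise OD615 growth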); conditions: S. cerevisiae dse1pr::URA3 5-FOA growth, OD615, 2 d; at 10 µM; hits give high values; strain carries analog-sensitive mutant Cbk1 kinase
[6] = RAM signaling pathway blockade in yeast – S. cerevisiae, Pdr1DBD-CYC8 efflux-inhibited sensitized strain, primary screen (AID 1298;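 active means RAM network inhibition above 8.4% in each of two replicates, 3 SD over the compound average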;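 further: 0% = DMSO untreated cells without growth and 100% = 10 µM 1-NA-PP1 full growth; higher means more yeast growth rescued from 5-FOA killing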); conditions: S. cerevisiae cbk1-as DSE1-URA3 strain, 5-FOA growth OD615, 2 d; at 50 µM; hits give high values

Compound	growth inhibition [1]	growth inhibition [2]	viability increase [3]	viability [4]	inhibition [5]	RAM network inhibition [6]
O=C(NCC1COc2ccccc2O1)c1ccc(NC(=O)C2CCCO2)cc1 (stereo not given)	-15.3%	3.32%	0.86%	99.7%	4.43%	8.99%
Cc1cc(NC(=O)CN2CCN(c3ncccn3)CC2)no1	-7.78%	-9.4%	-1.38%	98.6%	0.71%	3.12%
Cn1c(=O)[nH]c(=O)c2c1nc(Sc1ncccn1)n2CCCc1ccccc1	-10.3%	-9.67%	-4.15%	97%	1.43%	7.26%
Cc1nn(CC(=O)Nc2cccnc2N2CCOCC2)c(=O)c2ccccc12	-23.7%	1.05%	-2.18%	95%	1.22%	1.71%
Cc1ccc(Cn2c(Sc3nccc(C)n3)nc3c2c(=O)[nH]c(=O)n3C)cc1	-22.6%	2.41%	-2.6%	83.5%	2.89%	3.29%
Cc1ccccc1Cn1cc(S(=O)(=O)CC(=O)Nc2nccs2)c2ccccc21	-30.2%	6.15%	-5.34%	70.4%	4.8%	8.89%
COc1ccc2c(c1)-c1nc(NC(=O)c3cccs3)sc1CC2	-13.6%	-12.2%	-1.82%	33.6%	3.16%	1.99%
COCc1cc(=O)n2c(-c3ccccc3OC)n[nH]c2n1	-14%	4.39%	-3.36%	92.7%	2.2%	9.13%
CCOc1ccc(-n2c(SCC(=O)Nc3ccc4c(c3)OCCO4)nc3c(c2=O)SCC3)cc1	-12.9%	-5.05%	-2.09%	84.1%	3.17%	9.35%
Cc1cc(C)c(S(=O)(=O)NCC2CCC(C(=O)NCCCN3CCOCC3)CC2)c(C)c1 (stereo not given)	-6.14%	7.86%	-3.2%	81.3%	0.675%	-0.63%
O=C(Nc1nn[nH]n1)c1cccc(Oc2ccccc2)c1	-18.5%	8.51%	-0.81%	96.5%	3.22%	7.27%
O=C(OCC(=O)N1CCN(C(=O)c2ccco2)CC1)C1=COCCO1	-9.26%	-5.99%	-3.83%	105%	2.21%	3.69%
O=C(NCc1ccc(N2CCCC2=O)cc1)c1cn(CCc2ccccc2)nn1	-5.88%	-13.3%	1.6%	95.1%	1.7%	7.58%
Cc1cc(C)nc(/N=c2/ssnc2Cl)c1	100% (active)	89.9% (active)	-7.78%	30.8%	1.81%	-2.52%
CC(=O)c1c(C)n(-c2ccc(N(C)C)cc2)c2ccc(OCC(N)=O)cc12	-8.79%	-6.18%	-4.87%	84.8%	2.3%	6.29%
O=C(COCCOCC(=O)N(c1ccccn1)C1CCCCC1)N(c1ccccn1)C1CCCCC1	-12.8%	-7.35%	-2.48%	92.3%	1.31%	8.62%
O=C(c1ccccn1)N1CCN(c2ccc(C(F)(F)F)cn2)CC1	-20.7%	-2.59%	0.37%	96.5%	1.64%	3.84%
COc1ccc(CNc2oc(COc3ccccc3)nc2C#N)cc1	-9.65%	-2.3%	-2.11%	79%	4.33%	2.19%
Cc1ccc(S(=O)(=O)c2nc(-c3cccs3)oc2SCC(N)=O)cc1	-8.57%	10.4%	-2.87%	106%	-0.475%	3.22%
N#Cc1c(-c2ccccc2)cc(-c2ccco2)c(C#N)c1N	-21.9%	-10.5%	-7.79%	38.5%	1.86%	8.41%

Compound	growth inhibition [1]	growth inhibition [2]	viability increase [3]	viability [4]	inhibition [5]	RAM network inhibition [6]
COCCCNC(=O)c1cc2c(=O)n(C)c3ccccc3c2n1C	-7.96%	-5.92%	-7.13%	36.5%	0.345%	4.4%
COc1ccc(Nc2ncnc3c2cnn3Cc2ccccc2)cc1	-28.7%	3.04%	1.14%	88.9%	1%	3.74%
COc1ccc(Cn2c(=O)n(Cc3ccco3)c(=N)c3c4c(sc32)COC(C)(C)C4)cc1	-17.7%	-5.45%	-5.35%	66.2%	0.42%	2.55%
OCC1(c2cc(C(F)(F)F)n[nH]2)CCCCC1	5.65%	-0.23%	-2.12%	91.4%	1.2%	-0.68%
O=C(Nc1ccc(Cl)cc1)c1ccncc1	-11.5%	-3.32%	0.18%	106%	1.14%	6.15%
C=CCOC(=O)CCCC(=O)NC1CCCCC1	-26.9%	5.64%	-0.4%	95.6%	1.58%	4.88%
CNC(=O)C1C2C=CC3(O2)C1C(=O)N(CCOC)C3C(=O)NCc1ccc(OC)cc1 (stereo not given)	-11%	0.24%	-1.22%	96%	1.67%	2.29%
COc1ccc(C(=O)OCCN2C(=O)c3ccccc3C2=O)cc1OC	6.76%	3.49%	-1.79%	117%	0.34%	0.93%
COc1cc2c(cc1OC)C(C(=O)Nc1cccc(C)n1)C(c1cccnc1)N(C)C2=O (stereo not given)	8.34%	-5.33%	-3.94%	91.7%	0.58%	6.27%
COCC(=O)NC(C)c1nc2ccccc2[nH]1 (stereo not given)	-27.6%	-2.47%	-1.7%	91.9%	0.975%	3.95%
COc1ccccc1C(=O)Nc1nnn(C)n1	-26.5%	6.7%	-0.45%	108%	0.84%	6.87%
c1cncc(CNc2c3c(nc4nnnn24)CCCC3)c1	-7.77%	-8.93%	-2.59%	90%	0.45%	-0.36%
CC1(C)Cc2c(c(=S)nc(-c3ccccc3)n2CCOCCO)CO1	-16.5%	19.6%	-2.12%	98.2%	0.775%	4.58%
CCOc1ccc(N(CC(=O)NC2CCCCCC2)S(=O)(=O)c2c(C)noc2C)cc1	-4.29%	-1.42%	-6.44%	44.8%	3.02%	5.55%
CCCCNC(=O)C1C2C=CC3(CN(Cc4ccc(C)cc4)C(=O)C13)O2 (stereo not given)	2.61%	-16.4%	-2.02%	95.1%	0.08%	0.67%
COc1ccc(N2CC(O)=C(c3nc(C)cs3)C2=N)cc1	8.87%	5.31%	-4.67%	96.7%	1.6%	3.27%
Cc1ccc(C(=O)c2cn[nH]c2-c2cc(Cl)ccc2O)cc1	7.61%	1.2%	-0.14%	95.7%	1.08%	-1.14%
CN1CCc2c(sc3c2c(=O)n(-c2ccc(Cl)cc2)c2nncn32)C1	-12.1%	7.29%	0.1%	92.1%	1.45%	2.09%
COc1ccccc1NC1=NCC(=O)N1Cc1ccccc1	-30.4%	-3.24%	-0.5%	93.9%	3.58%	4.78%
Cc1ccc(C(=O)N2CCN(C)CC2)cc1S(=O)(=O)N1CCCCC1	0.05%	-11.5%	-2.65%	90.1%	1.31%	0.57%
